We go through one compound from paper PMC9064382 (RSC Advances, 2019).

What all share (type): in vitro ADME
One data set concerns the target T1, hOATP1B1 (Homo sapiens, UniProt Q9Y6L6).
T1 sequence (Q9Y6L6 1-691): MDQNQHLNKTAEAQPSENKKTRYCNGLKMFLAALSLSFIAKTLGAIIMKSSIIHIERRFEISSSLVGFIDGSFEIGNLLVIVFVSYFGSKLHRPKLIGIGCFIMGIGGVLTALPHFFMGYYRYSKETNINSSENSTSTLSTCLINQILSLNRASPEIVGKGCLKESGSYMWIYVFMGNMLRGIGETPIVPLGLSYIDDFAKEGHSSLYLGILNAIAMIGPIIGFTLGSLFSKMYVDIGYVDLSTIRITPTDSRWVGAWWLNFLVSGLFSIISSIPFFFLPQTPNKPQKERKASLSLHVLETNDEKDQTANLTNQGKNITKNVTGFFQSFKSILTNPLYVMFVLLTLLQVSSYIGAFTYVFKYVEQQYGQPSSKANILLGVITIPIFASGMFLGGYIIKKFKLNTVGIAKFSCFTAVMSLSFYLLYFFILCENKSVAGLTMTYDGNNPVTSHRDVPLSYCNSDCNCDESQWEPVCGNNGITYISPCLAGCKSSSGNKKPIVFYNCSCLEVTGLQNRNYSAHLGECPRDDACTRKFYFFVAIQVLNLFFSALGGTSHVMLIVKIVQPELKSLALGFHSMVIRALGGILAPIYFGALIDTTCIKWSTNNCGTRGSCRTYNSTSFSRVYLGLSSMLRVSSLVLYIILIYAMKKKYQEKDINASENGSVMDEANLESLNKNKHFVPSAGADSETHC

The target of the next data set is T2, hOAT3 (Homo sapiens, UniProt Q8TCC7).
T2 sequence (Q8TCC7 1-542): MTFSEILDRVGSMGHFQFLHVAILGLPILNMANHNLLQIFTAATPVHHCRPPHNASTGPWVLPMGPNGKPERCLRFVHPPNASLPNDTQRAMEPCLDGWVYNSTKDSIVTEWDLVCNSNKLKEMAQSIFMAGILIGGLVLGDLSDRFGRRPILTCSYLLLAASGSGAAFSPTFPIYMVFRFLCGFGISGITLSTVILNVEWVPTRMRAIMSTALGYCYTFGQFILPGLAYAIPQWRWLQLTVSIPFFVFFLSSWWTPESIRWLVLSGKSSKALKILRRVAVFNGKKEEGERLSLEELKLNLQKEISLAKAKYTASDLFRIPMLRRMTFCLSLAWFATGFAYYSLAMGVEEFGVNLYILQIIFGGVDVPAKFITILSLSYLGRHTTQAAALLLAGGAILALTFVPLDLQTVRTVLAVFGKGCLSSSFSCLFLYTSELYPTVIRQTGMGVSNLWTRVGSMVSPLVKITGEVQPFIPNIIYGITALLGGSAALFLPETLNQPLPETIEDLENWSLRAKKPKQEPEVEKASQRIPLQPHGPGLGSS
Description: Inhibition of 3H-ES uptake in hOAT3-transfected cells by liquorice ingredients. The following applies: read-out: IC50 on hOAT3; 3H-ES probe, 2 min. Put shortly: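 Transfected and mock cells were incubated 2 min at 37 °C with 200 nmol L−1 3H-ES plus test compound. The screen used a single 100 μmol L−1 concentration with reference inhibitors as positive controls, giving an inhibition rate (n = 3, mean ± sd). […] DMSO was <0.2%. Cells were stopped with cold DPBS, rinsed three times, lysed in 0.1 mol L−1 NaOH and counted by scintillation (dpm).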

The target of a further data set is T3, hOATP1B3 (Homo sapiens, UniProt Q9NPD5).
T3 sequence (Q9NPD5 1-702): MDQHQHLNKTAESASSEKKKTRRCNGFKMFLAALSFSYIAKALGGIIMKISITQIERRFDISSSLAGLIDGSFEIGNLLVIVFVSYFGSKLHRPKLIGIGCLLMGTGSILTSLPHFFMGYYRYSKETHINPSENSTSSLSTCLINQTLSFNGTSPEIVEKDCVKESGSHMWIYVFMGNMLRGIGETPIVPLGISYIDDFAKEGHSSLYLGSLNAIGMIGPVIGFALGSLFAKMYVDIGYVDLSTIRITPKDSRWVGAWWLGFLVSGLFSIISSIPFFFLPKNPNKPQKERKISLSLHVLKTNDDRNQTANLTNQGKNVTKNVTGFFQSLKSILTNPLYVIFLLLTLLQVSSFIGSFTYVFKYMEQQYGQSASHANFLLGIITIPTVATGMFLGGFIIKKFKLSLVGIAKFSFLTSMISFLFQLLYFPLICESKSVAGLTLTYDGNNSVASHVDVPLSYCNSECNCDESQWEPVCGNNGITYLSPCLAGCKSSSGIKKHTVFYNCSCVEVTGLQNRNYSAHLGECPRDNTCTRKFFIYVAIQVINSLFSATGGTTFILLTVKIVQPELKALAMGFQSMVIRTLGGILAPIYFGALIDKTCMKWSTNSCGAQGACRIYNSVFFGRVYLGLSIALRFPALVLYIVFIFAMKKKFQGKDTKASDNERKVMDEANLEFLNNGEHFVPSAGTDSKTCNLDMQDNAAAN

A further data set deals with T4, hOCT2 (Homo sapiens, UniProt O15244).
T4 sequence (O15244 1-555): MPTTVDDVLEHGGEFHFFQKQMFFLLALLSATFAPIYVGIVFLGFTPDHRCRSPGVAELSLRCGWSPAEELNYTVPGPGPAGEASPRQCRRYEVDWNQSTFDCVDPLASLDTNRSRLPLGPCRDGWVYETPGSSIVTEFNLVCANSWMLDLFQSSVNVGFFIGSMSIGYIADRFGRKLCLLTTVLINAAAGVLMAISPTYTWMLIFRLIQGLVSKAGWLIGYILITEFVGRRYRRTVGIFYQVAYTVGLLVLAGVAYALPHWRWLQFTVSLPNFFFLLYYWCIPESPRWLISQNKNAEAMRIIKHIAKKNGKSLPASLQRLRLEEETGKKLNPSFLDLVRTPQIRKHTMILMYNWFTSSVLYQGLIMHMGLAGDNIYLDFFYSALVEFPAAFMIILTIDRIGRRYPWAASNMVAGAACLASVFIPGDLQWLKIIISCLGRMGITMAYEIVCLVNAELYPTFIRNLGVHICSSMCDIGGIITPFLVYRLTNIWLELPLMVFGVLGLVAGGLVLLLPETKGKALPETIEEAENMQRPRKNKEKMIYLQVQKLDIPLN
As to the kind of experiment: Inhibition of 14C-TEA uptake in hOCT2-transfected cells by liquorice ingredients. The following applies: 5 min.

As for `C=CC(C)(C)c1cc(/C=C/C(=O)c2ccc(O)cc2)c(OC)cc1O` [licochalcone A], the IC50 – broadly, the concentration that gives 50% inhibition – on hOATP1B1 (read-out: IC50 on hOATP1B1, 3H-ES probe, 2 min) amounted to 1270 nM; at hOAT3, 3600 nM; on hOATP1B3 (read-out: IC50 on hOATP1B3, 3H-ES probe, 2 min), 1910 nM; on hOCT2 (read-out: IC50 on hOCT2, 14C-TEA probe) it was 6610 nM. The “inhibition of hOATP1B1” value against hOATP1B1 (screening at 100 μm) is given as “strong inhibitors”. The “inhibition of hOATP1B3” value at hOATP1B3 (screening at 100 μm) is reported as “strong inhibitors”. For the same compound, at hOCT2 (100 μm, 5 μmol L^−1 14C-TEA), the “inhibitory rate on hOCT2” value came to 91.76%.
